The record followed here is PMC7816766 (Journal of Medicinal Chemistry, 2020).

What is called EC50 is the concentration that produces a half-maximal response.

Data set [1] deals with MDA-MB-231 or MDA-MB-468 cells. Nature of the data set: Cell viability/growth of breast cancer cells harboring active STAT3. In kind it is cell-based, human. The note with it: for viability, anchorage-dependent and independent growth, and colony formation: at 1 μM or less.
For data set [2], the system named is MDA-MB-231 cells. Description: Clonogenic. In kind it is cell-based, human. The note with it: treated once. In a few lines:
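Cells were seeded as single-cell cultures at 250 cells per well. They were treated once the next day with test compound at 0–1 μM and cultured until large colonies were visible. Colonies were stained with crystal violet for 4 h and photographed. Data came from three independent determinations.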

The test system of data set [3] is STAT3 DNA-binding activity in MDA-MB-468 cells. Nature of the data set: Constitutive STAT3 DNA-binding activity in treated breast cancer cells. The class given is cell-based, human. As to conditions: for earliest time of inhibition of STAT3 DNA-binding activity in cells: MDA-MB-468; for constitutive STAT3 DNA-binding activity in cells: cells treated with 1–5 μM (BBI-608 0.5–5 μM, 2–3 h). In a few lines: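 MDA-MB-468 cells were treated with 5 μM test compound for 1–3 h; controls received 0.05% DMSO. Nuclear extracts of equal total protein were incubated with 33P-labelled hSIE probe (c-fos m67 variant) for 30 min at 30 °C. STAT3:DNA complexes were then resolved by EMSA. Results came from two to three independent determinations.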

Another data set deals with pY705STAT3. Description: Immunoblotting for pY705STAT3 in treated breast cancer cells. The class given is cell-based, human. As to conditions: 1–5 μM, 0–24 h (BBI-608 0.5–5 μM, 2–3 h). In a few lines: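 Controls received 0.05% DMSO. Equal-protein RIPA whole-cell lysates were immunoblotted for pY705STAT3, STAT3 and tubulin. Results came from two to three independent determinations.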

In data set [4] the test system is EGFR, JAK2, Src, AKT and ERK1/2. Nature of the data set: Immunoblotting for nonspecific effects in MDA-MB-231 cells. The note with it: 1 or 3 μM. In kind it is cell-based, human. On the technique in general: In western blotting, separated proteins are transferred to a membrane and probed.
The subject of data set [5] is c-Myc, VEGF, Bcl-2, survivin. Description: Immunoblotting for STAT3 target gene expression in MDA-MB-231 cells. The class given is cell-based, human. The note with it: 1 or 3 μM, 3–24 h. The procedure, abridged: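 MDA-MB-231 cells were treated with 1 or 3 μM test compound for 3–24 h; controls received 0.05% DMSO. Whole-cell lysates were prepared in RIPA buffer. Equal total protein was run on SDS-PAGE and immunoblotted for c-Myc, Bcl-2, VEGF and survivin, with tubulin as loading control. Results came from two to three independent determinations.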

The subject of data set [6] is MDA-MB-231 and MDA-MB-468 cells. Description: Induction of apoptosis, PARP cleavage by Western blotting. In kind it is cell-based, human. As to conditions: 1 or 3 μM, 3–24 h.
In data set [7] the test system is human breast cancer cells. Nature of the data set: Combination treatment with docetaxel or cisplatin, CyQuant assay. In kind it is cell-based. The note with it: 1 μM 7g for 6 h, then 0–100 nM docetaxel or 0–20 μM cisplatin, 72 h.
A short description of another data set: Human HLM MetID study. In kind it is in vitro ADME. The note with it: preliminary results.
The target of a further data set is STAT3 (Mus musculus, UniProt P42227). The class given is biochemical. The note with it: for direct effect on STAT3 activity in the DNA-binding assay/EMSA: up to 10 μM. A general note: A gel shift assay detects complexes by their altered migration in electrophoresis.
Another data set relates to STAT5:STAT5 homodimers. In kind it is biochemical. The note with it: 10 µM, MGFe probe (Fig. S6).
Data set [8] deals with MDA-MB-231 cells. Description: Cell growth by trypan blue exclusion/phase-contrast microscopy, MDA-MB-231. In kind it is cell-based, human. The note with it: 2 μM.
Data set [9] deals with MCF-7 cells. Description: Cell growth by trypan blue exclusion/phase-contrast microscopy, MCF-7. The class given is cell-based, human. As to conditions: 2 μM. The procedure, abridged: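 Cells cultured in 6-well plates and treated once with 2 μM test compound. Every 24 h (up to 96 h), cells were harvested and viable cells counted by trypan blue exclusion under phase-contrast microscopy. Counts were plotted against treatment duration. Cells were grown in DMEM with 10% heat-inactivated FBS.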

Another data set concerns the target T1, STAT1:STAT1 homodimers (Mus musculus, UniProt P42225).
T1 sequence (P42225 2-749 limits assumed): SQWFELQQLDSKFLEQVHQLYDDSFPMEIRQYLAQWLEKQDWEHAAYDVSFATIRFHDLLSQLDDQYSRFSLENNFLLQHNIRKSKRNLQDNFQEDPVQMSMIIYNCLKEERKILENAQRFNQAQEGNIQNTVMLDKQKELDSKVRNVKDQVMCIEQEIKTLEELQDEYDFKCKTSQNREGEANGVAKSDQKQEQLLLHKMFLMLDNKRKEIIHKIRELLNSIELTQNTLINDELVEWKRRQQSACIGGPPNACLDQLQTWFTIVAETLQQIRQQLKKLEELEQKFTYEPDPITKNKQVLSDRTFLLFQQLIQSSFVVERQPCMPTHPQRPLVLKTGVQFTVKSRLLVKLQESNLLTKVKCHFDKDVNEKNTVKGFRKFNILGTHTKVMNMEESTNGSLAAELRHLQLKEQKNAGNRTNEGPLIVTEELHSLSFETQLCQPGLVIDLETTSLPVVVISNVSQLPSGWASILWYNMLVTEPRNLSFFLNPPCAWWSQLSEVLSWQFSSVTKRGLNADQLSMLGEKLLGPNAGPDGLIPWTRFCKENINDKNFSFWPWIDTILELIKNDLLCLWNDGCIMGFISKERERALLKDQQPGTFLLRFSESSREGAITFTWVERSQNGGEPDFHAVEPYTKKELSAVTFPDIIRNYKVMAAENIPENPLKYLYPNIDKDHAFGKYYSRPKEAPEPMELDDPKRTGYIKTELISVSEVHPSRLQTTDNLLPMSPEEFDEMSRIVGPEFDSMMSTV
In kind it is biochemical. As to conditions: 10 µM, MGFe probe (Fig. S6).

Another data set deals with MCF-10A cells. Description: CyQuant cell viability assay, MCF-10A. The class given is cell-based. As to conditions: Homo sapiens, 72 h, read-out: Cell viability EC50 MCF-10A. In a few lines: (§1)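 Cells in 96-well plates were treated with test compound over a range of concentrations for 72 h, then assayed with CyQuant. Viability was normalised to control as % and plotted against concentration to derive EC50. Media: MCF-10A in DMEM/F12 with 5% horse serum, EGF, insulin and hydrocortisone; other lines in DMEM with 10% heat-inactivated FBS.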

The test system of data set [10] is MDA-MB-231 cells. Description: CyQuant cell viability assay, MDA-MB-231. The class given is cell-based. The note with it: Homo sapiens, MDA-MB-231, 72 h, read-out: Cell viability EC50 MDA-MB-231.
The subject of data set [11] is MCF-7 cells. Description: CyQuant cell viability assay, MCF-7. In kind it is cell-based, human. The procedure, abridged:
as §1

The subject of a further data set is MDA-MB-468 cells. Description: CyQuant cell viability assay, MDA-MB-468. In kind it is cell-based. The note with it: Homo sapiens, MDA-MB-468, 72 h, read-out: Cell viability EC50 MDA-MB-468. In a few lines: as §1

The structures appear in SMILES notation. Entries after “also recorded” stand apart in the source; their conditions may differ.

STAT3, sequence (P42227 2-770 limits assumed): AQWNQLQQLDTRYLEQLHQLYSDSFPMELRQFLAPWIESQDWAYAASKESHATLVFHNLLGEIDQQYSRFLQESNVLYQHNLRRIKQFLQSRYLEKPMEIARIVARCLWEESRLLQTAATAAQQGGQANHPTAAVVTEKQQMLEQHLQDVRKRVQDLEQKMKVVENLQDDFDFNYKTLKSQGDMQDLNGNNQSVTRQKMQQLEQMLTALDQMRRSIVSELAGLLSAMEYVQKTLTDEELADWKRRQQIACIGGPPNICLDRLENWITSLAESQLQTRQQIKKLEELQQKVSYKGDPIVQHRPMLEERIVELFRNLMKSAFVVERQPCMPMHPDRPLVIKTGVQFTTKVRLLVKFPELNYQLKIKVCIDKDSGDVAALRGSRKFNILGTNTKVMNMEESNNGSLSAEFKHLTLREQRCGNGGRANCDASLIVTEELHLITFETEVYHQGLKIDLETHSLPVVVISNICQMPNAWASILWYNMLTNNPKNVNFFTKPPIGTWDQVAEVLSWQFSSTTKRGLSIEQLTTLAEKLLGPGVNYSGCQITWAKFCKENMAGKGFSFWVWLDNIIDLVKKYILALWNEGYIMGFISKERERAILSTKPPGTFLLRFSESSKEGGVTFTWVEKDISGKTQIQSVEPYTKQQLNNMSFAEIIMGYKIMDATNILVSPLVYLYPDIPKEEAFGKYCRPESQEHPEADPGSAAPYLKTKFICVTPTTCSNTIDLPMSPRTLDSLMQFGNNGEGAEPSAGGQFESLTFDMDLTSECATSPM

For `O=C1OCc2cc(N(Cc3ccc(C4CCCCC4)cn3)C(=O)[C@H]3CCN3S(=O)(=O)c3c(F)c(F)c(F)c(F)c3F)ccc21` [Compound 7g], in data set [1], the “viability, anchorage-dependent and independent growth, and colony formation” value is recorded as “strongly inhibited”. The “inhibition of colony formation” value in the data set with MDA-MB-231 cells [2] (0.5 μM) is on record as “significant inhibition of colony formation”. Besides, in the data set with MDA-MB-231 cells [2] (1 μM), the “inhibition of colony formation” value is “complete inhibition of colony formation”. Further, in data set [3], the “earliest time of inhibition of STAT3 DNA-binding activity in cells” value (“earliest time of inhibition … in cells” for short) worked out at 5 min and the “constitutive STAT3 DNA-binding activity in cells” value is “inhibited to variable degrees”. Besides, the “pY705STAT3 in breast cancer cells” value in the data set on pY705STAT3 was “inhibited pY705STAT3 in dose- and time-dependent manner”. Besides, the “effect on tyrosine kinases EGFR, JAK2, Src, or AKT and ERK1/2” value in [4] is given as “no measurable effect”. Besides, in data set [5], the “expression of STAT3 target genes c-Myc, VEGF, Bcl-2, survivin” value is “inhibited the expression”. In [6], the PARP cleavage result is “induced poly (ADP-ribose) polymerase (PARP) cleavage”. Moreover, the “response to combined treatment with docetaxel or cisplatin” value in [7] is “strong shift of the dose–response curves to the left indicative of an enhanced response”. Moreover, the “species found in HLM MetID study” value in the data set “Human HLM MetID study” was “both the parent compound and its hydroxy-acid metabolite”.
As to `O=C(O)c1ccc(N(Cc2ccc(C3CCCCC3)cc2)C(=O)C2CN(S(=O)(=O)c3c(F)c(F)c(F)c(F)c3F)C2)cc1O` [Compound 5c], the “EMSA IC50” value at STAT3 (STAT3:DNA complexes, hSIE probe, 30 min preincubation at room temperature) is listed as “loss of activity”.
Consider `CNC(=O)c1ccc(N(Cc2ccc(C3CCCCC3)cn2)C(=O)[C@H]2CCN2S(=O)(=O)c2c(F)c(F)c(F)c(F)c2F)cc1O` [Compound 8q], for which, in the data set with STAT5:STAT5 homodimers, the “effect on DNA-binding activity of STAT5:STAT5 homodimers” value (shortened to “effect … of STAT5:STAT5 homodimers”) is “minimal effect”. Further, the “inhibition of colony formation” value in the data set with MDA-MB-231 cells [2] (1 μM) is listed as “does not show any inhibitory effect”. For the same molecule, the “cell growth MDA-MB-231, trypan blue exclusion” value in the data set on MDA-MB-231 cells [8] was “good activity”. For the same molecule, the “cell growth MCF-7, trypan blue exclusion” value in the data set with MCF-7 cells [9] is given as “no effect”. In data set [3], the “earliest time of inhibition … in cells” value is 360 min and the “constitutive STAT3 DNA-binding activity in cells” value is recorded as “inhibited to variable degrees”. In the data set on pY705STAT3, the “pY705STAT3 in breast cancer cells” value is “inhibited pY705STAT3 in dose- and time-dependent manner”.
As to `COC(=O)c1ccc(N(Cc2ccc(C3CCCCC3)cc2)C(=O)[C@H]2CCN2S(=O)(=O)c2c(F)c(F)c(F)c(F)c2F)c(F)c1` [Compound 7b], on STAT1:STAT1 homodimers, the “effect on DNA-binding activity of STAT1:STAT1 homodimers” value is recorded as “minimal effect”. The “effect … of STAT5:STAT5 homodimers” value in the data set with STAT5:STAT5 homodimers is listed as “minimal effect”. Further, the EC50 in the data set on MCF-10A cells came out at 6 µM.
Turning to `O=C1NC(=O)c2cc(N(Cc3ccc(C4CCCCC4)cn3)C(=O)[C@H]3CCN3S(=O)(=O)c3c(F)c(F)c(F)c(F)c3F)ccc21` [Compound 9k], the “effect … of STAT5:STAT5 homodimers” value in the data set on STAT5:STAT5 homodimers is “minimal effect”. Moreover, in data set [1], the “viability, anchorage-dependent and independent growth, and colony formation” value is recorded as “strongly inhibited”. In addition, the “inhibition of colony formation” value in the data set with MDA-MB-231 cells [2] (0.5 μM) is on record as “minimal to moderate inhibition of colony formation”. In the data set on MDA-MB-231 cells [2] (1 μM), the “inhibition of colony formation” value was “significant inhibition”. In addition, the “cell growth MDA-MB-231, trypan blue exclusion” value in the data set with MDA-MB-231 cells [8] is recorded as “strongly inhibited cell growth”. Further, the “cell growth MCF-7, trypan blue exclusion” value in the data set on MCF-7 cells [9] was “no effect”. For the same molecule, in data set [3], the “earliest time of inhibition … in cells” value was 5 min and the “constitutive STAT3 DNA-binding activity in cells” value is “inhibited to variable degrees”. Also, the “pY705STAT3 in breast cancer cells” value in the data set on pY705STAT3 is “inhibited pY705STAT3 in dose- and time-dependent manner; also recorded: bounced back by 24 h”.
For `COC(=O)c1ccc(N(Cc2ccc(C3CCCCC3)nc2)C(=O)[C@H]2CCN2S(=O)(=O)c2c(F)c(F)c(F)c(F)c2F)cc1O` [Compound 7c], the EC50 in the data set on MCF-10A cells came out at 3.6 µM.
For the molecule `O=C([C@H]1CCN1S(=O)(=O)c1c(F)c(F)c(F)c(F)c1F)N(Cc1ccc(C2CCCCC2)cc1)c1ccc(-c2nnn[nH]2)cc1` [Compound 6e], the EC50 with MDA-MB-231 cells [10] is above 10 µM. Also, the “activity against breast cancer cells” value in data set [1] (up to 10 μM) is listed as “weak cellular activity”.
Take `COc1ccc(S(=O)(=O)Nc2cc(-c3c(O)ccc4ccccc34)c(O)c3ccccc23)cc1` [Compound C188-9]: on STAT3, the “direct effect on STAT3 activity in the DNA-binding assay/EMSA” value is “minimal direct effect”. For the same molecule, in the data set on MCF-7 cells [11], the “stronger activity against MCF-7 than MDA-MB-231” value amounted to 2 fold.
As to `CC(=O)c1cc2c(o1)C(=O)c1ccccc1C2=O` [napabucasin, reference compound], the “direct effect on STAT3 activity in the DNA-binding assay/EMSA” value on STAT3 is given as “minimal direct effect”. Besides, in data set [3], the “constitutive STAT3 DNA-binding activity in cells” value is reported as “weak to moderate effects”. For the same molecule, the “pY705STAT3 in breast cancer cells” value in the data set with pY705STAT3 is “weak to moderate effects”.
For the molecule `COC(=O)c1ccc(N(Cc2ccc(C3CCCCC3)cc2)C(=O)[C@H]2CCN2S(=O)(=O)c2c(F)c(F)c(F)c(F)c2F)cc1O` [Compound 7a], the “effect on DNA-binding activity of STAT1:STAT1 homodimers” value at STAT1:STAT1 homodimers was “minimal effect”. Moreover, the “effect … of STAT5:STAT5 homodimers” value with STAT5:STAT5 homodimers was “minimal effect”. Besides, the EC50 in the data set with MDA-MB-468 cells amounted to 2.5 µM; in the data set on MCF-10A cells, 4.3 µM.
